Measurements taken from PMC7723568 (Annals of Translational Medicine, 2020).
“Also recorded” adds a separate entry of the source. Where no end group is shown, it is not given here.

Assays:
[1] = system: SGC-7901 subcutaneous GC xenograft; assay: In vivo fluorescence imaging of SGC-7901 xenograft models; set-up: species or system BALB/c-nu/nu mice; conditions: FITC labeled, 1 µg/g body weight, tail vein
Method in brief: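 Male BALB/c nude mice (4–5 weeks, 20–25 g) received 5×10^6 SGC-7901 cells subcutaneously in the axilla, and tumours grew about 3 weeks to 1 cm3. Mice were randomised to two groups of ten. Each group received FITC-peptide probe or FITC-scrambled peptide, 1 µg/g via the tail vein. Under isoflurane, five mice per group were imaged every half hour until the probe was excreted. Signal was expressed as (p/sec/cm2/sr)/(µW/cm2), mean ± SE.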

[2] = molecular target: CD44v3–v10 protein (Homo sapiens, UniProt P16070); assay: Binding affinity to CD44v3–v10 protein
Chain of CD44v3–v10 protein (P16070 21-699 isoform P16070-4 limits assumed): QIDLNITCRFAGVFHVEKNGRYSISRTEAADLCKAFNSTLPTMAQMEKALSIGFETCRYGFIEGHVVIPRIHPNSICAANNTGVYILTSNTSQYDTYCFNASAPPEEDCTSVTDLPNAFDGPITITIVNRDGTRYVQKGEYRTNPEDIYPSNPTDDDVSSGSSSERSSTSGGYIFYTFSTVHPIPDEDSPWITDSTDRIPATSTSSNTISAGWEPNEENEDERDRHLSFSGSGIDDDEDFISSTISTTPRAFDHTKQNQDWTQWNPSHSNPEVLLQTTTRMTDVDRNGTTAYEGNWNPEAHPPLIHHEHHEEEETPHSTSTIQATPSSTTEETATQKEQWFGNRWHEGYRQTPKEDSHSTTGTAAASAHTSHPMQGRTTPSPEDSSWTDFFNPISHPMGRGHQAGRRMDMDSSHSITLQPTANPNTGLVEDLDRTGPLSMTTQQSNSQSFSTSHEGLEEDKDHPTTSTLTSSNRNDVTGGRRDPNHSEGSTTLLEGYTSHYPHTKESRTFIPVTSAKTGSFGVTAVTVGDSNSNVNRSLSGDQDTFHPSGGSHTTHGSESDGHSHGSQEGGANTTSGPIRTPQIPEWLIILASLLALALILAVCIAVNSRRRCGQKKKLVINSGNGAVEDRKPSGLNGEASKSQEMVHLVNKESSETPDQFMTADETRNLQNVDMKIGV
Method in brief: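 Biotin-labelled peptide at a range of concentrations was incubated with immobilised recombinant CD44v3–v10 protein, with BSA as the comparison surface. Bound peptide was read as OD values, as in the competitive ELISA. Kd came from fitted binding curves and Scatchard plots. A scrambled peptide was the control. Each point was measured three times, mean ± SD.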

[3] = system: excised tumor and organs (liver, stomach, kidney, lung, heart) of SGC-7901 xenograft mice; assay: Biodistribution: fluorescence imaging of excised tumor and organs; assay type: in vivo, BALB/c-nu/nu mice; conditions: FITC labeled, 1 µg/g, i.v., 3 h after injection
[4] = system: MKN-28 cells; assay: Immunofluorescence staining of MKN-28 cells; assay type: cell-based; conditions: 5 µM FITC-labeled peptide, 37 °C, 10 min, co-stained with anti-CD44v6 antibody
Method in brief: (§1)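 Gastric cancer cells were grown in RPMI 1640 with 10% FBS and seeded on coverslips overnight. They were fixed in 4% paraformaldehyde and blocked in 3% BSA. Cells were labelled with monoclonal anti-CD44v6 (1:500, 1 h) and a Cy3 secondary, then with 5 µM FITC-peptide at 37 °C for 10 min. Nuclei were stained with DAPI; imaging was by fluorescence microscopy at ×400.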

[5] = system: HEK-293 cells transfected with empty plasmids; assay: Immunofluorescence staining of HEK-293 cells transfected with empty plasmid; assay type: cell-based, human; conditions: 5 µM rhodamine B-labeled peptide; GFP reporter
Method in brief: (§2)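 HEK-293 cells were grown in DMEM with 10% FBS and transfected 48 h beforehand with a GFP-reporter CD44v3–v10 plasmid or an empty plasmid. Cells were fixed in 4% paraformaldehyde and blocked in 3% BSA. They were then stained with 5 µM rhodamine B-labelled peptide, with scrambled peptide as control. Nuclei were stained with DAPI, and cells were imaged by fluorescence microscopy at ×400.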

[6] = system: CD44v3–v10 over expressed HEK-293 cells; assay: Immunofluorescence staining of CD44v3–v10 over expressed HEK-293 cells; assay type: cell-based, human; conditions: 5 µM rhodamine B-labeled peptide; GFP reporter
Method in brief: as §2

[7] = system: SGC-7901 cells; assay: Immunofluorescence staining of SGC-7901 cells; assay type: cell-based; conditions: 5 µM FITC-labeled peptide, 37 °C, 10 min, co-stained with anti-CD44v6 antibody
Method in brief: as §1

[8] = system: MKN-45 cells; assay: Immunofluorescence staining of MKN-45 cells; assay type: cell-based; conditions: 5 µM FITC-labeled peptide, 37 °C, 10 min, co-stained with anti-CD44v6 antibody
Method in brief: as §1

[9] = system: CD44v3–v10 over expressed HEK-293 cells; assay type: binding, human; conditions: in words; 1×10^10 pfu/well, 37 °C, 1 h
Method in brief: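 HEK-293 cells were transfected with a CD44v3–v10 plasmid or an empty plasmid, and assayed 48 h later. Candidate or unrelated phages (1×10^10 pfu/well) were bound for 1 h at 37 °C, then washed six times. Detection used goat anti-M13 (1:200), HRP secondary (1:5,000) and TMB, read at OD450. Selectivity = (ODpv – ODbv)/(ODpc – ODbc), with backgrounds from cells without phage. Triplicate, mean ± SD.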

[10] = system: Recombinant CD44v3–v10 protein; assay: Competitive inhibition ELISA on recombinant CD44v3–v10 protein; assay type: binding, human; conditions: in words; CD44v3–v10 protein 1 µg/well; various peptide concentrations; n = 3
Method in brief: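 Plates were coated with recombinant CD44v3–v10 protein (1 µg/well) and preincubated with candidate or control peptide at various concentrations. Candidate phage binding was then read by phage ELISA: goat anti-M13 (1:200), HRP secondary (1:5,000), TMB, OD450. Inhibition = 100% – 100%×(ODt – ODb)/(ODi – ODb), where ODb is wells lacking anti-M13 antibody.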

ELTVMGYYPGMS [ELT, ELTVMGYYPGMS]
Elimination (fluorescence signal four hours after injection) ([1]; 4 h): nearly undetectable | Time of top fluorescent intensity in tumor ([1]; n = 5): 3 h | Kd [2]: 0.611 µM | Distribution in liver and kidney [3]: distributed in liver and kidney

EHDNTGMLYSVD [control peptide]
Fluorescent staining of MKN-28 [4]: only background staining | Fluorescent staining of HEK-293 transfected with empty plasmid [5]: only background staining | Fluorescent staining of CD44v3–v10 over expressed HEK-293 [6]: only background staining | Fluorescent staining of SGC-7901 [7]: only background staining | Fluorescent staining of MKN-45 [8]: only background staining | Distribution in liver and kidney [3]: distributed in liver and kidney | Strong fluorescence on excised tumor tissue (mice positive/total) ([3]; five mice per group): not control group

ELTVMGYYPGMS [C3]
Binding activity / affinity / selectivity ranking in phage ELISA [9]: highest binding activity and frequency; also recorded: second highest selectivity; also recorded: highest affinity

THMPSDPGMNLL [C1]
Binding activity / affinity / selectivity ranking in phage ELISA [9]: highest binding activity and frequency; also recorded: considerable affinity

THMPSDPGMNLL
Inhibition of candidate phage binding by displayed peptide [10]: dose-dependent manner
